From PubChem BioAssay
A selection: hits, their analogues and other compounds. The true share with any hit is near 8.9%.
b-catenin transl = alters nuclear translocation of beta-catenin in HeLa cells. immunofluorescence imaging. nuclear translocation activity, % at 5 µM. 190,000 tested, 0.3% active;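 active = nuclear translocation activity above 50% at 5 µM, with a well cell count of 50 or more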;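 also: per-cell ratio of nuclear to cytoplasmic median beta-catenin stain intensity; plate controls were DMSO negative control for no effect and GSK-3 inhibitor IX positive control for full effect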
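Technique: fluorescence imaging of beta-catenin antibody stain plus DAPI / Material: human HeLa cell line / Incubation: compound treatment 24 h, 37°C, 5% CO2 / Read-out basis: % activation of per-cell nuclear versus cytoplasmic median beta-catenin signal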
Dynein cargo inh = dynein cargo transport inhibition | z-score, hits read low | 3617.4 mouse cells, GR-EGFP nuclear translocation imaging; test concentration mostly 20 µM; stimulated with dexamethasone, 1 µM; hits give low values | 220,000 tested, 0.47% active | AID 1381;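 active = plate z-score of nuclear minus cytoplasmic receptor signal below a set negative limit, without overly bright fluorescence or cell loss, cut at about -3.5 in these data, passing the limit was not always enough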;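 also: z-score of nuclear minus cytoplasmic ring GR-EGFP intensity difference per well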
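Also added: dexamethasone, 1.0 µM final. Medium: tet-free, stripped-serum medium. Detection: fixed, Hoechst-stained cells imaged at 10x for EGFP. Read-out: nuclear-to-cytoplasmic GR-EGFP distribution per well. Times: induction 48 h, compound 1 h, agonist 30 min.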
HSV replic up = increases HSV replication in cells; HSV replication augmentation in cells, fold increase; maximum fold increase; 220,000 tested, 0.005% active; AID 1956; in the data active = maximum fold increase above about 1.5; tested in PC3 cells
L major viab = reduces viability of Leishmania major promastigotes | inhibition, % at 10 µM | resazurin fluorescence viability | 200,000 tested, 9% active; in the data active = inhibition above about 50%;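 also: promastigotes grown with compound for 44 hours at 28 °C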
MT stabilizer = microtubule stabilizers in HeLa cells | 200,000 tested, 0.83% active | AID 2205 | % tubulin-high responders, % at 10 µM | HeLa tubulin immunostaining HCS, 24 h; share of cells brighter than vehicle mean+2SD;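 active = plate Z-score above 3 for both tubulin-high and condensed-nucleus cell shares, with cell loss under 80%, at 10 µM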;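 also: anti alpha tubulin signal scored within the nucleus-defined area of each cell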
* hit, by the source's call; i = inactive; . = no result given.

SMILES	b-catenin transl	Dynein cargo inh	HSV replic up	L major viab	MT stabilizer
COc1ccc(-n2cc(CNCCN3CCOC3=O)c(-c3ccccc3Cl)n2)cc1	0	0.57	i	.	.
Cc1oc2c(c1C(=O)c1ccccc1)C(=O)C(=O)c1ccccc1-2	-1	-1.5	i	100*	2
CCOc1ccccc1N1CCN(C(=O)CCCN2C(=O)c3cccc4cccc(c34)C2=O)CC1	-2	-0.35	i	15	4
Cc1ccc(N2CCN(CC(O)COc3cccc4ccccc34)CC2)cc1 (centres undefined)	0	-0.2	i	.	.
O=C(CN1CCN(CCN2C(=O)c3cccc4cccc(c34)C2=O)CC1)c1ccc(F)cc1	-2	-0.049	i	37	2
COc1ccccc1NC(=S)NCC1CCCCC1	0	-0.031	i	15	4
C=CCn1c(SCC(=O)C(C)(C)C)nnc1-c1cccs1	0	0.58	i	1	6
O=C(Cn1c(=O)oc2cc(S(=O)(=O)N3CCCC3)ccc21)N1CCN(c2ccccc2)CC1	.	-0.81	i	100*	9
O=C(C1=NN[C@@H]2C(=O)N(c3cccc(C(F)(F)F)c3)C(=O)[C@H]12)c1ccc2ccccc2n1	-1	0.059	i	-9	2
COc1cc2cc(CN(Cc3cccs3)C(=S)Nc3cccc(C)c3)c(=O)[nH]c2cc1OC	-1	-0.63	.	88*	2
COc1cc2ncnc(NCc3ccco3)c2cc1OC	-1	-0.34	i	7	4
Clc1ccc(-c2csc(=Nc3cccnc3)n2CCCn2ccnc2)cc1Cl	-3	0.6	i	99*	3
S=C(Nc1ccc(Br)cc1)N1CCCC1	-2	0.32	i	1	3
Cc1ccc(O)c(-c2cc3ccccc3[nH]2)c1	0	-1.8	i	59*	4
Cc1cc(C(F)(F)F)n2[nH]c(=O)c(N=Nc3ccccc3)c2n1	5	1.3	i	-5	2
O=C(CCc1nnc(Cc2cccc(C(F)(F)F)c2)o1)NC1CC1	-2	-1.1	i	-4	2
COc1ccc(CNC(=O)CCS(=O)(=O)Cc2cccc(Cl)c2)c(OC)c1	1	2	i	4	2
CCCC(c1nnnn1Cc1cccs1)N1CCN(c2nc3ccccc3s2)CC1 (centres undefined)	0	-0.95	i	97*	4
CCOc1ccc(C(=O)NC(=S)Nc2ccccc2OC)cc1[N+](=O)[O-]	2	-0.31	i	-1	3
Cc1cc(C(=O)CSc2nnnn2C)c(C)n1-c1cccc(F)c1	-3	-1.1	i	7	3
CCOc1ccc2c(c1)OC(c1ccc(OC)cc1)(C(F)(F)F)NC2=O (centres undefined)	-2	-0.65	i	100*	16
CCc1cc2c(=O)[nH]c(COC)nc2s1	.	2	i	3	2
CCc1ccc2c(c1)/C(=N/N(C)C(=S)NC)C(=O)N2	-2	0.34	.	5	2
COc1ccc2c(CC(=O)NCCN3C(=O)S/C(=C\c4cccnc4)C3=O)coc2c1	1	1.5	i	8	2
O=C(NCCN1CCOCC1)c1ccncc1	-6	-0.54	i	-8	3
SMILES	b-catenin transl	Dynein cargo inh	HSV replic up	L major viab	MT stabilizer
Cc1cc(C)c2nc(/N=C(\N)NC(=O)Nc3ccccc3)nc(C)c2c1	3	-1	i	100*	2
CCc1ccc(-c2cc(C(=O)N/N=C/c3ccccn3)[nH]n2)cc1	-2	-0.32	i	74*	4
COc1ccc(C(=O)C2CCCN(C3Cc4ccccc4C3)C2)c(OC)c1 (centres undefined)	1	0.49	i	94*	3
O=C(CSC(=S)N1CCCC1)c1cc(Br)cc(Br)c1O	0	-0.55	i	95*	5
CCSc1nc(CC)c2c(c1C#N)CCCC2	0	1.7	i	0	4
CN1CCN(CCC(=O)N2c3ccccc3Sc3ccc(Cl)cc32)CC1	-2	-0.21	i	101*	5
O=C(/C(=C\c1ccccc1)c1nc2ccccc2[nH]1)c1ccc(Cl)cc1	1	-2.4	i	100*	22*
CC(=O)Nc1ccc(S(=O)(=O)Nc2c(C)nn(-c3ccccc3)c2C)cc1	-4	0.6	i	-5	4
Cc1cccc(OCCOCCN2CCNCC2)c1C	5	2.4	i	8	4
COc1ccc(N2CCN(CCCNC(=S)Nc3c(C)cccc3C)CC2)cc1	0	0.17	i	3	3
O=C(CNC(=O)c1ccc(Br)o1)Nc1cccc(-c2cnc3ccccc3n2)c1	-2	0.21	i	4	2
O=C(NCc1cn(-c2ccccc2)nc1-c1ccccc1)c1cc([N+](=O)[O-])cc([N+](=O)[O-])c1	.	2.4	i	100*	3
O=C(NCC1CCCN(Cc2ccccc2F)C1)c1cccc(C(F)(F)F)c1 (centres undefined)	1	1.4	i	61*	3
CC(=O)N1CCCc2cc(S(=O)(=O)N(C)CCC#N)ccc21	-1	0.036	i	-5	5
c1ccc(-c2csc3ncn4nnnc4c23)cc1	0	0.057	i	-8	4
CSc1nc(SCC(=O)NC(c2ccccc2)c2ccccc2)c2c3c(sc2n1)CN(C)CC3	-2	0.23	i	71*	2
Cc1cccc(C(=O)NC(=S)Nc2ccc(S(=O)(=O)N(C)c3ccccc3)cc2)c1	-3	1.4	.	100*	2
Cc1ccnc(NC(c2ccsc2)c2ccc3ccc(C)nc3c2O)c1 (centres undefined)	1	0.47	i	5	2
Cc1ccc(F)cc1NC(=O)C12CC3CC(C1)CC(n1cnc([N+](=O)[O-])n1)(C3)C2	-1	-0.1	i	67*	3
Cc1ccccc1-n1nc(C)c2cc(C(=O)NCc3cccnc3)sc21	-1	0.044	i	69*	6
O=C(CCCN1CCOCC1)c1ccc2c(c1)OCCO2	3	0.62	i	90*	6
CCC(C)Nc1nc(N)c([N+](=O)[O-])c(Nc2ccccc2OC)n1 (centres undefined)	7	0.82	i	.	.
Cc1ccc2c(CSc3nnc(C4CC4)n3N)cc(=O)oc2c1	-4	2.1	i	14	3
CCc1cccc(NC(=O)CCS(=O)(=O)c2cccc3nonc23)c1	-2	-1.1	i	-6	4
CCn1c(C)nc2cc(C(=O)OC(C(F)(F)C(F)F)C(F)(F)C(F)F)ccc21	.	2.1	.	100*	3
Cn1ncc(N=Cc2c(O)ccc3ccccc23)c1C(=O)Nc1cccc(Cl)c1	9	-0.06	i	10	15*
